Source: PubChem BioAssay
CAL PDZ FP-1 – inhibitors of human CAL PDZ peptide binding; hit rate 0.02% among 330,000; inhibition, % at 20 µM; purified CAL PDZ, TMR-peptide fluorescence polarization, 1 h; AID 504414; Q9HD26;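 active means highest replicate inhibition of at least 40%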
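Read-out basis: mP drop reported as inhibition | Assay system: Tagged CAL PDZ protein CerCALP, purified | Benchmarks: Unlabelled peptide for full inhibition, DMSO wells as neutral | Schedule: 1 h incubation at room temperature before polarization reading | Buffer or medium: Sodium phosphate/NaCl buffer pH 7.4 with TCEP, IgG, Thesit | Doses: Single point, 20 µM | Measured by: Fluorescence polarization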
CAL PDZ FP-2 – blocks peptide binding to the human CAL PDZ domain; purified CAL PDZ, TMR-peptide fluorescence polarization, 1 h; inhibition, % at 24.9 µM; hit rate 0.92% among 300,000; AID 602252;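 active means mean inhibition of at least 30% with at least half of replicates also reaching 30%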
ARNT TACC3 PPI – ARNT/TACC3 interaction disruption; Q9Y6A5; AlphaScreen His-ARNT PAS-B/GST-TACC3 binding, luminescence; TACC3 fragment carries E629A point mutation; inhibition, % at 9.99 µM; hit rate 0.66% among 390,000; AID 623870;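 active means mean inhibition of replicates at least 50% and at least half of replicates each reaching 50%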
Dyrk1A ADPGlo – Dyrk1A (rat) kinase inhibition; ADP-Glo luminescence, NFATc1 peptide; AID 504441; inhibition, % at 12.5 µM; hit rate 0.43% among 310,000; Q63470; in the data active means inhibition above about 50%
ARNT Alpha ctr-1 – interferes with AlphaScreen signal, flagging false ARNT-TACC3 hits | shares compounds with ARNT TACC3 PPI | His-ARNT PASB-GST AlphaScreen artifact counter-screen, luminescence | AC50, µM (top dose mostly 68 µM) | hit rate 50% among 1,200;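 active means every separate test run was called active for a drop in luminescence, with AC50 within twice the top valid dose, actives reach about 71 µM in these data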
ARNT Alpha ctr-2 – counter-screen for ARNT-TACC3 inhibitors: AlphaScreen artifacts | shares compounds with ARNT TACC3 PPI | Dual-tagged His-ARNT PASB-GST AlphaScreen artifact counter-screen | AC50, µM | hit rate 70% among 45;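 active means luminescence drop, with half-maximal potency fitted within twice the sample's top valid dose, cut at about 70 µM in these data; inactive means the rest, including signal moving the wrong way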
Large screens that a line does not name were inactive (follow-up assays come after a bar, where shown). This is a sample that favours compounds with a hit; in the whole collection about 1.4% have one here.

O=C(N[C@H]1CC[C@@H](CCn2cc(-c3ccccn3)nn2)O[C@@H]1CO)c1ccccc1	ARNT TACC3 PPI 77 (no result: CAL PDZ FP-1, CAL PDZ FP-2, Dyrk1A ADPGlo) | ARNT Alpha ctr-1 41µM
CCCC#Cc1cnc2c(c1)C(=O)N([C@@H](C)CO)C[C@H](C)[C@H](CN(C)Cc1ccncc1)O2	none (no result: CAL PDZ FP-1, CAL PDZ FP-2, Dyrk1A ADPGlo)
C[C@H](CO)N1C[C@H](C)[C@@H](CN(C)C)Oc2cc(C#Cc3ccncc3)ccc2S1(=O)=O	none (no result: CAL PDZ FP-1, CAL PDZ FP-2, Dyrk1A ADPGlo)
CC(C)(C)CCNC(=O)c1cc(-c2ccccc2)on1	none (no result: CAL PDZ FP-1, CAL PDZ FP-2, ARNT TACC3 PPI, Dyrk1A ADPGlo) | ARNT Alpha ctr-1 68µM
O=C(Nc1nnc(-c2cccs2)o1)c1ccc(S(=O)(=O)N2CCOCC2)cc1	ARNT TACC3 PPI 45 | ARNT Alpha ctr-1 34µM
CCC(=O)N[C@@H]1C=C[C@H](CC(=O)NCc2cc(F)cc(F)c2)O[C@H]1CO	none (no result: CAL PDZ FP-1, CAL PDZ FP-2, Dyrk1A ADPGlo)
COc1ccc(-c2cnc3c(c2)C(=O)N([C@H](C)CO)C[C@H](C)[C@H](CN(C)Cc2cccnc2)O3)cc1	ARNT TACC3 PPI 104 (no result: CAL PDZ FP-1, CAL PDZ FP-2, Dyrk1A ADPGlo) | ARNT Alpha ctr-1 inactive
CCN(CC)S(=O)(=O)c1ccc(NN)nc1	ARNT TACC3 PPI 56 | ARNT Alpha ctr-1 45µM
CN1CCN(/N=C/c2nc(-c3ccccc3Cl)n3ccccc23)CC1	ARNT TACC3 PPI 35 | ARNT Alpha ctr-1 inactive
O=C(C[C@@H]1CC[C@H]2[C@@H](COC[C@H](O)CN2S(=O)(=O)c2ccccc2)O1)N1CCOCC1	none (no result: CAL PDZ FP-1, CAL PDZ FP-2, Dyrk1A ADPGlo)
CCCNC(=O)[C@H]1[C@H](CO)[C@H]2Cn3c(ccc(-c4ccccc4F)c3=O)[C@H]2N1CC1CC1	none (no result: CAL PDZ FP-1, CAL PDZ FP-2, Dyrk1A ADPGlo)
COc1ccc(-c2cnc3c(c2)C(=O)N([C@@H](C)CO)C[C@H](C)[C@@H](CN(C)Cc2cccnc2)O3)cc1	ARNT TACC3 PPI 108 (no result: CAL PDZ FP-1, CAL PDZ FP-2, Dyrk1A ADPGlo) | ARNT Alpha ctr-1 inactive
C[C@@H]1CCCCO[C@@H](CN(C)Cc2ccc3c(c2)OCO3)[C@H](C)CN([C@@H](C)CO)C(=O)c2cc(NC(=O)CCC(F)(F)F)ccc2O1	none (no result: CAL PDZ FP-1, CAL PDZ FP-2, Dyrk1A ADPGlo)
COc1ccccc1NS(=O)(=O)c1cc(NC(=O)Cc2n[nH]c(=O)c3ccccc23)ccc1Cl	none (no result: Dyrk1A ADPGlo)
COc1ccc(-c2cnc3c(c2)C(=O)N([C@@H](C)CO)C[C@@H](C)[C@@H](CN(C)Cc2cccnc2)O3)cc1	ARNT TACC3 PPI 85 (no result: CAL PDZ FP-1, CAL PDZ FP-2, Dyrk1A ADPGlo) | ARNT Alpha ctr-1 inactive
O=C(C[C@H]1C=C[C@@H](NC(=O)Nc2ccc3c(c2)OCO3)[C@H](CO)O1)NCc1ccc2c(c1)OCO2	none (no result: CAL PDZ FP-1, CAL PDZ FP-2, Dyrk1A ADPGlo)
CN(c1ccc(OCC(=O)OCC(=O)Nc2ccccc2)cc1)S(=O)(=O)c1ccc(F)cc1	none
CN(C)c1ccc(CNC(=O)C2CCN(S(=O)(=O)c3ccc4c(c3)oc(=O)n4C)CC2)cc1	none
Cc1ccc(C(=O)Nc2cccc(C(=O)N/N=C/c3ccc(O)cc3)c2)cc1	ARNT TACC3 PPI 31 (no result: CAL PDZ FP-2) | ARNT Alpha ctr-1 inactive
Cn1c(-c2ccccc2)cnc1Nc1nc(-c2ccccn2)nnc1-c1ccccc1	none (no result: CAL PDZ FP-1, CAL PDZ FP-2, ARNT TACC3 PPI, Dyrk1A ADPGlo) | ARNT Alpha ctr-1 2.6µM
O=C(NCC[C@@H]1CC[C@H](NS(=O)(=O)c2cccc(Cl)c2)[C@H](CO)O1)c1cnccn1	none (no result: CAL PDZ FP-1, CAL PDZ FP-2, Dyrk1A ADPGlo)
Cc1ccc(S(=O)(=O)/N=C2\C=C(Nc3ccc(O)cc3)C(=O)c3ccccc32)cc1	ARNT TACC3 PPI 54 (no result: CAL PDZ FP-2) | ARNT Alpha ctr-1 5.2µM
Cc1ccc(S(=O)(=O)N2CCOCC2)cc1C(=O)NC1CCN(Cc2ccccc2)CC1	none (no result: Dyrk1A ADPGlo)
CC(C)NC(=O)N1[C@H](CO)[C@@H]2c3ccccc3NC[C@@H]21	ARNT TACC3 PPI active (no result: CAL PDZ FP-1, CAL PDZ FP-2, Dyrk1A ADPGlo) | ARNT Alpha ctr-1 inactive
Cc1cccc(CNC(=O)c2cc(-c3ccccc3)on2)c1	none (no result: CAL PDZ FP-1, CAL PDZ FP-2, ARNT TACC3 PPI, Dyrk1A ADPGlo) | ARNT Alpha ctr-1 47µM
COc1cccc(OCC(=O)Nc2ccc(OC)c(OC)c2)c1	none (no result: ARNT TACC3 PPI)
Cc1cc(=O)n2c3c(c4c(cc13)c(CN(C)C)cc(=O)n4C)OC2	ARNT TACC3 PPI 34 | ARNT Alpha ctr-1 inactive
COc1ccccc1Nc1ncc(C(=O)N2CCC(C(N)=O)CC2)c2ccccc12	none (no result: CAL PDZ FP-1)
O=C(CSc1n[nH]c(-c2ccccn2)n1)Nc1cccc(Cl)c1	ARNT TACC3 PPI 56 | ARNT Alpha ctr-1 14µM
O=C(Nc1nnc(C2=COCCO2)o1)c1ccc(S(=O)(=O)N2CCCCC2)cc1	none | ARNT Alpha ctr-2 inactive
CCCCNC(=O)CCC(=O)N1CCN(C(c2ccccc2)c2ccccc2)CC1	ARNT TACC3 PPI 49 | ARNT Alpha ctr-1 inactive
